# Shown are actives, neighbours in structure and some others; about 1.5% of the full set was active somewhere.
# CCR6 antag = CCR6 (human) receptor antagonism | P51684 | CHO-K1 CCR6 PathHunter beta-arrestin, luminescence, CCL20-stimulated | inhibition, % at 20 µM | actives 0.49% (n = 340,000) | AID 493098;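 active means compounds whose inhibition of the agonist-driven luminescence signal at 20 µM reaches about 50%, limit read from the data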;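 further: cells stimulated with CCL20 at 14 nM final; plate controls were DMSO with CCL20 for no effect and DMSO without agonist for full effect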
# EBI2 antag = antagonists of human EBI2 receptor; P32249; EBI2 beta-arrestin recruitment, luminescence, 7a,25-OHC stimulated; inhibition, % at 5 µM; actives 0.81% (n = 360,000); AID 651636; in the data active means inhibition above about 38%;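 further: enzyme fragment complementation signal reports receptor beta-arrestin coupling in cells; 0% = agonist plus DMSO wells and 100% = wells without agonist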
# APJ ag = activates the human apelin receptor APJ; P35414; CHO-K1 APJ PathHunter beta-arrestin, luminescence; 0% DMSO wells, 100% apelin; activation, % at 20 µM; actives 0.11% (n = 330,000); AID 2520;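 active means activation more than six SD over the plate average, tested at 20 µM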;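 further: 0% = DMSO alone and 100% = apelin-13 at 10 nM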
# Target sequence (P35414 whole entry, looked up): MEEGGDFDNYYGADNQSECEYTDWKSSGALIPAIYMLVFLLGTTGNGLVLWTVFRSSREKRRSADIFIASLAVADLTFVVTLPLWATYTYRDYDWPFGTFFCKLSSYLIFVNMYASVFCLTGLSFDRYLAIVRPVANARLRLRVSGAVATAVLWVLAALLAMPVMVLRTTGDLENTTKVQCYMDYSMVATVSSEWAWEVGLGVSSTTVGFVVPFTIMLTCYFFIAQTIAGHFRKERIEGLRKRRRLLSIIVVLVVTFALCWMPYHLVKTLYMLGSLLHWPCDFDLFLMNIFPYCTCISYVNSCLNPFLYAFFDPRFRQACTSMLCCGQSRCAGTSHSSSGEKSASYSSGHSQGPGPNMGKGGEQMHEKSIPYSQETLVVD
#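 Incubation: overnight seeding, 90 min compound at 25 °C, 1 h detection; test system: PathHunter CHO-K1 APJ (AGTRL-1) beta-arrestin reporter cells; amount: 1000 cells/well; doses: one dose, 20 µM compound, 1% DMSO; measured by: beta-gal luminescence; measure: agonist-driven arrestin binding to APJ; benchmarks: negative DMSO alone, positive Apelin-13 at 10 nM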
# APJ antag = blocks the human apelin receptor APJ; P35414; CHO-K1 APJ beta-arrestin complementation, luminescence; inhibition, % at 20 µM; AID 2521; actives 0.32% (n = 330,000);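 active means inhibition above about 40% at 20 µM, limit read from the data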;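 further: cells challenged with 10 nM apelin-13 agonist together with compound; plate controls were apelin-13 plus DMSO wells for no effect and DMSO wells lacking apelin-13 for full effect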
# CXCR6 inh = CXCR6 (human) receptor inhibition; O00574; CHO-K1 PathHunter CXCR6 beta-arrestin, luminescence; inhibition, % at 20 µM; actives 0.36% (n = 360,000); in the data active means inhibition above about 34%, passing the limit was not always enough;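 further: antagonist mode with CXCL16 agonist at 10 nM final; 0% = 10 nM CXCL16 with DMSO and 100% = unstimulated wells without agonist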
# APJ antag conf = confirmation of human APJ apelin receptor antagonists. actives 66% (n = 950). shares compounds with APJ antag. APJ beta-arrestin recruitment, luminescence, antagonist mode. inhibition, % at 20 µM; in the data active means inhibition above about 50%
# * hit, by the source's call; nt = no result given.
SMILES,CCR6 antag,EBI2 antag,APJ ag,APJ antag,CXCR6 inh,APJ antag conf
O=S(=O)(Nc1cccc2cccnc12)c1ccc(S(=O)(=O)N2CCCC2)cc1,45,12,-17,68*,34,48
CCOC(=O)c1c(C)[nH]c(C)c1S(=O)(=O)N1CCN(c2ccc(F)cc2)CC1,-2,-11,-2,-11,-4,nt
CCOC(=O)c1c(C)n2c3c(cc(C)cc13)CCC2,7,0,-1,10,1,nt
CCOc1ccc(C(=O)NC(=S)Nc2cccnc2)cc1[N+](=O)[O-],34,-10,-5,43*,17,43
CSCCC(C(=O)Nc1c(C)cccc1C)N1CCN(c2ccc(C(F)(F)F)cn2)CC1 (stereo not given),nt,-17,nt,nt,8,nt
Nc1[nH]c(C(=O)c2ccccc2)c(-c2ccncc2)c1C(=O)NCc1ccc(Cl)cc1,nt,12,nt,nt,-3,nt
O=C(Cc1ccc(F)cc1)OCC(=O)c1cc2ccccc2o1,89*,-5,-12,77*,11,90*
CC(C)NC(=O)c1sc2nc(-c3cccs3)cc(-c3cccs3)c2c1N,29,nt,-17,42*,nt,31
CC(=O)c1cccc(NC(=O)Cn2cnc(S(=O)(=O)N3CCC(C)CC3)c2)c1,-3,9,-3,42*,-9,23
CCOc1cc(/C=C2\CN(CC)C/C(=C\c3ccc(O)c(OCC)c3)C2=O)ccc1O,46,-3,-9,48*,24,101*
Cc1cc(C)cc(N(CC(=O)NCCSc2ccccn2)S(=O)(=O)c2ccccc2)c1,12,-9,-1,43*,-3,-19
COc1cc(/C=C2/SC(=S)N(c3c(C)n(C)n(-c4ccccc4)c3=O)C2=O)ccc1O,51*,18,-6,53*,51*,92*
O=C/C(=C\Nc1ccc(Cl)cn1)c1nc2cc(Cl)ccc2o1,-12,4,-5,15,-3,nt
N#CC1=C(N)C(C#N)(C#N)C(c2cccnc2)C2CN(C(=O)OCc3ccccc3)CC=C12 (stereo not given),53*,9,-8,50*,7,27
CC1(C)CC(=O)C2=C(C1)OC1=C(C(=O)CC(C)(C)C1)C2c1ccc(O)c([N+](=O)[O-])c1,22,-3,-6,24,15,nt
COc1ccn(C2CCCCO2)c(=O)n1 (stereo not given),4,-11,nt,nt,3,nt
CCN1C[C@@H]2[C@@H]3C(=O)N(C)C(=O)[C@@H]3[C@](CC)(C(=O)OC)N2C1=NCc1ccccc1,-2,-6,nt,nt,-6,nt
CCC(C)[C@H](NC(=O)C1CC(=O)N(c2ccc(OC)cc2)C1)C(=O)N1CCCCC1 (stereo not given in full),9,-2,-2,-18,-2,nt
N#Cc1cc(-c2ccccc2)nc(NN)n1,35,9,-7,15,18,nt
Cc1ccc(C(=O)COC(=O)CCC(=O)NC2CCCCC2)cc1[N+](=O)[O-],27,-1,-10,49*,22,35
COc1ccc(C)cc1N=Nc1ccc(O)c2ncccc12,50,9,nt,nt,32,nt
O=C(CCC(=O)c1cccs1)OCC(=O)c1ccc(Cl)s1,14,2,-2,41*,10,-2
CCc1nc2c(OCc3ccccc3)cccn2c1N(C)C(=O)c1ccc2c(c1)OCO2,nt,1,nt,nt,-5,nt
CN1C(=O)/C(=C/c2cc(N=Nc3ccccc3)ccc2O)SC1=S,74*,47*,-15,60*,51*,105*
Cc1cccc2nc(-c3ccco3)c(Nc3ccccc3)n12,18,0,-4,16,4,nt
SMILES,CCR6 antag,EBI2 antag,APJ ag,APJ antag,CXCR6 inh,APJ antag conf
N#C/C(=C\c1ccc(-c2nc3ccccc3s2)o1)C(N)=O,9,39,-1,5,4,nt
COc1cccc(/C=C/c2ccc3cccc(O)c3n2)c1,62*,35,-11,45*,35,88*
O=C(NCc1ccc(Cl)cc1)C(=O)NCC1OCCCN1S(=O)(=O)c1cccs1 (stereo not given),22,15,-1,5,-5,nt
COC(=O)c1cc(=O)n(-c2ccc(F)cc2)c(=Nc2ccc(F)cc2)s1,21,16,-1,12,14,nt
CCOC(=O)C1=NNC(C(=O)c2ccc(Cl)cc2)C1c1ccccc1 (stereo not given),41,15,-11,49*,9,75*
O=S(=O)(O)c1cc(Cl)cc(N=Nc2ccc(O)cc2O)c1O,49,7,nt,nt,31,nt
COc1cccc(N=Nc2ccc(O)c3ncccc23)c1,60*,12,-14,66*,90*,96*
CSc1ccccc1C(=O)NC1CCCCCC1,-12,-4,-3,46*,-4,24
COc1ccc(CCNC(=O)c2n[nH]c(=O)c3ccccc23)cc1,11,1,-2,41*,-4,39
CCNC(=S)NNc1nnc(-c2ccccc2)c(-c2ccccc2)n1,32,4,-8,49*,3,90*
CN(Cc1c(O)ccc2c1oc(=O)c1ccccc12)C1CCCCC1,26,10,0,47*,21,40
C=CCn1c(=O)[nH]c2cc(C(=O)N3CC=C(c4ccccc4)CC3)ccc2c1=O,12,1,-5,52*,-17,-13
Cn1cccc1Cc1nnc(SCC(=O)NCc2ccc(F)cc2)n1-c1ccc(F)cc1,-2,19,-1,58*,-1,14
COc1cc(/C=C2/CCCC(C(=O)C(F)(F)F)=C2O)ccc1O,22,-5,-2,5,5,nt
O=C(CSc1nnc(-c2ccccc2)c(-c2ccccc2)n1)Nc1ncc(Cl)cc1Cl,8,7,2,11,-2,nt
Cc1ccc2c(c1)[C@H]1[C@H](CO2)[C@H](c2ccccc2)[C@]2(C)C(=O)N(Cc3ccc(F)cc3)CC(=O)N12,-2,30,-2,-4,11,nt
CC(=O)N1CCN(C(C(=O)Nc2c(C)cccc2C)c2cccc(F)c2)CC1 (stereo not given),nt,3,nt,nt,nt,nt
CN[C@@H]1CC[C@H](c2ccc(Cl)c(Cl)c2)c2ccccc21,7,-21,-1,10,0,nt
Cc1ncc(CO)c(/C=N/Nc2ccc(C(F)(F)F)cn2)c1O,69*,11,-12,63*,48*,89*
Cc1ccc(C)c(NC(=S)N/N=C2/CCCCc3ccccc32)c1,34,30,-10,47*,27,84*
COc1ccc(-c2sc3ccccc3c2/C=C/c2ccncc2)cc1,3,14,-1,-31,-1,nt
O=C(CSc1nc(C(F)(F)F)cc(=O)[nH]1)Nc1ccc2c(c1)OCCO2,6,-4,6,-2,7,nt
O=c1cc(CN2CCN(C/C=C/c3ccccc3)CC2)c2cc(O)c(-c3ccccc3)cc2o1,0,-5,-1,-11,1,nt
